Experiments:
Cannabinoid receptor 1 [1] = target: T1, Cannabinoid receptor 1 (Homo sapiens, UniProt P21554); assay: Agonist activity at human CB1 receptor expressed in Sf9 cells by GTP-europium binding assay
In short: (§1)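 Membranes were from Sf9 insect cells cotransfected with CB1 or CB2 plus Gαi3 (Bmax 1.7 pmol/mL). Compound (0.01 nM–10 µM, 1% DMSO final) was added to buffer with Hepes, BSA, 10 mM MgCl2, 150 mM NaCl, 5 µM GDP, 10 nM GTP-europium, saponin and membranes (CB1 4.5 µg/well, CB2 14 µg/well). 100% efficacy was set by 3 µM reference agonist.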

Cannabinoid receptor 2 [2] = target: T2, Cannabinoid receptor 2 (Homo sapiens, UniProt P34972); assay: Agonist activity at human recombinant CB2 receptor expressed in Sf9 cells by GTP-europium binding assay; in short: as §1
T2 sequence (P34972 whole entry): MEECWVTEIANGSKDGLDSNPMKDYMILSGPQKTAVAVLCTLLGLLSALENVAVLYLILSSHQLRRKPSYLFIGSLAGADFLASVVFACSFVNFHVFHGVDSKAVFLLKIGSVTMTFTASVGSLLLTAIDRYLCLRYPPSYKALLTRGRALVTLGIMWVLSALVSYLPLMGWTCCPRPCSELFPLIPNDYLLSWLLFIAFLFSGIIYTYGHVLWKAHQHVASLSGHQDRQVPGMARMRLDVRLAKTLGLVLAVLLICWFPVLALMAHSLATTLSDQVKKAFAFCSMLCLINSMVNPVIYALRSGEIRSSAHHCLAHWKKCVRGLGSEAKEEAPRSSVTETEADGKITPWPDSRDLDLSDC

Cannabinoid receptor 2 [3] = target: T2, Cannabinoid receptor 2; assay: Agonist activity at human recombinant CB2 receptor expressed in Sf9 cells by GTP-europium binding assay relative to CP-55940
In short: (§2)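 Membranes were from Sf9 insect cells cotransfected with CB1 or CB2 plus Gαi3 (Bmax 1.7 pmol/mL). Compound (0.01 nM–10 µM, 1% DMSO final) was added to buffer with Hepes, BSA, 10 mM MgCl2, 150 mM NaCl, 5 µM GDP, 10 nM GTP-europium, saponin and membranes (CB1 4.5 µg/well, CB2 14 µg/well). Incubation was 45 min at room temperature, then filtration and washing, with fluorescence read at 615 nm. 100% efficacy was set by 3 µM reference agonist.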

Cannabinoid receptor 1 [4] = target: T1, Cannabinoid receptor 1; assay: Agonist activity at human recombinant CB1 receptor expressed in CHO-K1 cells assessed as inhibition of forskolin-stimulated intracellular cAMP level; assay type: functional, cell-based
In short: (§3)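 CHO-K1 cells stably expressing human or rat CB1 or CB2 were used. Compounds were diluted from DMSO into HBSS/HEPES/BSA buffer containing 60 µM forskolin, then combined with 5000 cells/well plus Alexa647 anti-cAMP antibody, 1 h at room temperature. A biotinylated-cAMP detection mix was added for another 1 h.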

Cannabinoid receptor 2 [5] = target: T2, Cannabinoid receptor 2; assay: Agonist activity at human recombinant CB2 receptor expressed in CHO-K1 cells assessed as inhibition of forskolin-stimulated intracellular cAMP level; assay type: functional, cell-based; in short: as §3
Cannabinoid receptor 2 [6] = target: T2, Cannabinoid receptor 2; assay: Agonist activity at human recombinant CB2 receptor expressed in CHO-K1 cells assessed as inhibition of forskolin-stimulated intracellular cAMP level relative to CP-55940; assay type: functional, cell-based
In short: (§4)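 CHO-K1 cells stably expressing human or rat CB1 or CB2 were used. Compounds were diluted from DMSO into HBSS/HEPES/BSA buffer containing 60 µM forskolin, then combined with 5000 cells/well plus Alexa647 anti-cAMP antibody, 1 h at room temperature. A biotinylated-cAMP detection mix was added for another 1 h. Emission at 665 nm gave concentration-response curves and EC50; Emax is expressed as a percentage of the reference agonist maximum.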

Cannabinoid receptor 1 [7] = target: Cannabinoid receptor 1 (Rattus norvegicus, UniProt P20272); assay: Agonist activity at rat recombinant CB1 receptor expressed in CHO-K1 cells assessed as inhibition of forskolin-stimulated intracellular cAMP level; assay type: functional, cell-based; in short: as §3
Cannabinoid receptor 1 (Rattus norvegicus, UniProt P20272), sequence (P20272 whole entry): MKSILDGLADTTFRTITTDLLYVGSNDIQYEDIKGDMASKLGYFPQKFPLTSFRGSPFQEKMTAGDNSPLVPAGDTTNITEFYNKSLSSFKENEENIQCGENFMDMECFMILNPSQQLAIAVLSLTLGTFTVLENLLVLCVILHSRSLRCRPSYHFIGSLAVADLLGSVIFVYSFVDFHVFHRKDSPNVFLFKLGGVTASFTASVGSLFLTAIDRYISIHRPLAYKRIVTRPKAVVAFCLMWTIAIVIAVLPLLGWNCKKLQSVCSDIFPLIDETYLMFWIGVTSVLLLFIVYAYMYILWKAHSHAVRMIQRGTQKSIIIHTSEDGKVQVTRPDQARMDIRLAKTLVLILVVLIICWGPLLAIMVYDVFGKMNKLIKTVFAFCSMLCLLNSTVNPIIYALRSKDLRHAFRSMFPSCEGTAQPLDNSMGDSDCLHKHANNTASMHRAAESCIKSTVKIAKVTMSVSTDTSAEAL

Cannabinoid receptor 2 [8] = target: T3, Cannabinoid receptor 2 (Rattus norvegicus, UniProt Q9QZN9); assay: Agonist activity at rat recombinant CB2 receptor expressed in CHO-K1 cells assessed as inhibition of forskolin-stimulated intracellular cAMP level; assay type: functional, cell-based; in short: as §4
T3 sequence (Q9QZN9 whole entry): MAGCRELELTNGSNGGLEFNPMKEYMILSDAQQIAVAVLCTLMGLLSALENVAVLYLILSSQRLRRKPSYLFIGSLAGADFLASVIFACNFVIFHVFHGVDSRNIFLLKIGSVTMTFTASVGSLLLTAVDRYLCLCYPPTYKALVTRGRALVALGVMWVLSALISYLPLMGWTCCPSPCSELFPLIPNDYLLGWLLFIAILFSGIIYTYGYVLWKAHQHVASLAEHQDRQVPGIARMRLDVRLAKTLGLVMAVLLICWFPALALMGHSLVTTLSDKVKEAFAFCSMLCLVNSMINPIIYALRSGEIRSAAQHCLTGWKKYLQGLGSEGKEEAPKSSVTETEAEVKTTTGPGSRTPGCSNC

[9] = target: T4, Cannabinoid receptor 2 (Rattus norvegicus) (UniProt Q9QZN9); assay: Agonist activity at rat recombinant CB2 receptor expressed in CHO-K1 cells assessed as inhibition of forskolin-stimulated intracellular cAMP level relative to CP-55940; assay type: functional, cell-based; in short: as §4
T4 sequence (whole entry): T3 sequence (Q9QZN9 whole entry)

Cannabinoid receptor 1 [10] = target: T1, Cannabinoid receptor 1; assay: Agonist activity at human recombinant CB1 receptor expressed in Sf9 cells by GTP-europium binding assay relative to CP-55940; in short: as §2
[11] = target: Cannabinoid receptor 1 (Rattus norvegicus) (UniProt P20272); assay: Agonist activity at rat recombinant CB1 receptor expressed in CHO-K1 cells assessed as inhibition of forskolin-stimulated intracellular cAMP level relative to CP-55940; assay type: functional, cell-based; in short: as §4
Cannabinoid receptor 1 (Rattus norvegicus), sequence (P20272 whole entry): as the sequence (P20272 whole entry) above

Cannabinoid receptor 1 [12] = target: T1, Cannabinoid receptor 1; assay: Agonist activity at human recombinant CB1 receptor expressed in CHO-K1 cells assessed as inhibition of forskolin-stimulated intracellular cAMP level relative to CP-55940; assay type: functional, cell-based; in short: as §4

T1 sequence (P21554 whole entry): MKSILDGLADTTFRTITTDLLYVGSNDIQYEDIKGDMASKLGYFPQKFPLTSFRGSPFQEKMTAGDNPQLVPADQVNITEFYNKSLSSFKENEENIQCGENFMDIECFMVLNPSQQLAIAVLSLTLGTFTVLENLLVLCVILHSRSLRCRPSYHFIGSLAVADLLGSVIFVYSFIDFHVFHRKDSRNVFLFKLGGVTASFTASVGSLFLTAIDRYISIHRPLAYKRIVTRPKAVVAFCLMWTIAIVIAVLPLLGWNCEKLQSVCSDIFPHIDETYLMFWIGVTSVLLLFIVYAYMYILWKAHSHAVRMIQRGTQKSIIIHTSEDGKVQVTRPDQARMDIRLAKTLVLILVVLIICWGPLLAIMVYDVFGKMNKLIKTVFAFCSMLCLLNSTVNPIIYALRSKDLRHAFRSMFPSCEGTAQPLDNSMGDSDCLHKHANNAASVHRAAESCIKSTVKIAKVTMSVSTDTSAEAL

| SMILES | EC50 (Cannabinoid receptor 1 [1]) | EC50 (Cannabinoid receptor 2 [2]) | Emax (Cannabinoid receptor 2 [3]) | EC50 (Cannabinoid receptor 1 [4]) | EC50 (Cannabinoid receptor 2 [5]) | Emax (Cannabinoid receptor 2 [6]) | EC50 (Cannabinoid receptor 1 [7]) | EC50 (Cannabinoid receptor 2 [8]) | Emax [9] | Emax (Cannabinoid receptor 1 [10]) | Emax [11] | Emax (Cannabinoid receptor 1 [12]) |
| --- | --- | --- | --- | --- | --- | --- | --- | --- | --- | --- | --- | --- |
| O=C(CCc1nc(-c2ccc(F)cc2Cl)no1)Nc1ccc(C(F)(F)F)cc1 | > 10000 nM | 75 nM | 120% | > 1000 nM | 38 nM | 94% | > 1000 nM | 58 nM | 90% |  |  |  |
| CCn1c2ccccc2c2cc(NC(=O)CCc3nc(-c4ccccc4C(C)C)no3)ccc21 | > 10000 nM | 670 nM | 88% |  |  |  |  |  |  |  |  |  |
| CCn1c2ccccc2c2cc(NC(=O)CCc3nc(-c4ccc(F)cc4C)no3)ccc21 | 1400 nM | 0.089 nM | 120% | > 1000 nM | 0.47 nM | 100% | 280 nM | 0.27 nM | 110% | 24% | 81% |  |
| CCn1c2ccccc2c2cc(NC(=O)CCn3nnc(-c4ccccc4F)n3)ccc21 | > 10000 nM | 200 nM | 93% | > 1000 nM | 690 nM | 88% | > 1000 nM | 97 nM | 90% |  |  |  |
| CCn1c2ccccc2c2cc(NC(=O)CCc3nc(-c4ccccc4Cl)no3)ccc21 | > 10000 nM | 6 nM | 100% |  |  |  |  |  |  |  |  |  |
| CC(C)c1ccc(NC(=O)CCc2nc(-c3ccc(F)cc3Cl)no2)cc1 | 2000 nM | 10 nM | 130% |  |  |  |  |  |  | 23% |  |  |
| O=C(CCc1nc(-c2ccc(F)cc2Cl)no1)Nc1ccc(C(F)(F)F)c(Cl)c1 | > 10000 nM | 62 nM | 120% | > 1000 nM | 25 nM | 97% | > 1000 nM | 79 nM | 100% |  |  |  |
| O=C(CCc1nc(-c2ccc(F)cc2Cl)no1)Nc1ccc(C(F)(F)F)nc1 | 2800 nM | 97 nM | 120% | > 1000 nM | 78 nM | 96% | > 1000 nM | 73 nM | 95% | 17% |  |  |
| CC(C)(C)c1cc(NCCCc2nc(-c3ccc(F)cc3Cl)no2)no1 | 670 nM | 27 nM | 110% | > 1000 nM | 130 nM | 90% | > 1000 nM | 190 nM | 82% | 33% |  |  |
| CCn1c2ccccc2c2cc(NC(=O)CCc3nc(-c4ccc(F)cc4)no3)ccc21 | 1200 nM | 9.8 nM | 95% | 330 nM | 4.8 nM | 95% | 650 nM | 3.2 nM | 90% | 55% | 65% | 24% |
| CC(C)(C)c1ncc(NC(=O)CCc2nc(-c3ccc(F)cc3Cl)no2)cn1 | > 10000 nM | 5.4 nM | 91% | > 1000 nM | 2.9 nM | 97% | 570 nM | 1.3 nM | 99% |  | 67% |  |
| CCn1c2ccccc2c2cc(NC(=O)CCc3nc(-c4cccc(Cl)c4)no3)ccc21 | > 10000 nM | 410 nM | 87% |  |  |  |  |  |  |  |  |  |
| CCn1c2ccccc2c2cc(NC(=O)CCc3nc(C4CCOCC4)no3)ccc21 | > 10000 nM | 42 nM | 94% | > 1000 nM | 2.4 nM | 98% | 150 nM | 0.38 nM | 100% |  | 110% | 23% |
| CCn1c2ccccc2c2cc(NC(=O)CCn3cc(-c4ccccc4F)nn3)ccc21 | > 10000 nM | 470 nM | 15% |  |  |  |  |  |  |  |  |  |
| CCn1c2ccccc2c2cc(NC(=O)CCc3nc(-c4ccccc4F)co3)ccc21 | > 10000 nM | 2000 nM | 46% |  |  |  |  |  |  |  |  |  |
| N#Cc1cc(NCCCc2nc(-c3ccc(F)cc3Cl)no2)cnc1OCC(F)(F)F | 1300 nM | 31 nM | 110% | > 1000 nM | 360 nM | 87% | > 1000 nM | 130 nM | 85% | 24% |  |  |
| CCn1c2ccccc2c2cc(NC(=O)CCc3noc(-c4ccccc4F)n3)ccc21 | > 10000 nM | 190 nM | 76% |  |  |  |  |  |  |  |  |  |
| CCn1c2ccccc2c2cc(NC(=O)CCc3nc(-c4ccncc4C#N)no3)ccc21 | > 10000 nM | 3.8 nM | 110% | > 1000 nM | > 2.6 nM | 100% | > 1000 nM | 1.3 nM | 110% |  |  |  |
| CCn1c2ccccc2c2cc(NC(=O)CCc3nc(-c4ccccc4)no3)ccc21 |  | 150 nM | 100% |  |  |  |  |  |  |  |  |  |
| CCn1c2ccccc2c2cc(NC(=O)CCc3cc(-c4ccccc4F)no3)ccc21 | > 10000 nM | 270 nM | 64% |  |  |  |  |  |  |  |  |  |
| CCCCCCC(C)(C)c1ccc([C@@H]2C[C@H](O)CC[C@H]2CCCO)c(O)c1 [CP-55940] |  |  |  |  |  |  |  | 0.34 nM |  |  |  |  |
| CCn1c2ccccc2c2cc(NC(=O)CCc3cc(-c4ccccc4F)[nH]n3)ccc21 | > 10000 nM | > 10000 nM |  |  |  |  |  |  |  |  |  |  |
| CCn1c2ccccc2c2cc(NC(=O)CCc3cc(-c4ccccc4F)n(C)n3)ccc21 | > 10000 nM | > 10000 nM |  |  |  |  |  |  |  |  |  |  |
